Source: ChEMBL document CHEMBL4406880, “Design, synthesis, and bioactivity of dihydropyrimidine derivatives as kinesin spindle protein inhibitors” (Bioorg Med Chem, 2019)

Key:
Type in all cases: functional
NCI-H522 [1] = assay: Growth inhibition of human NCI-H522 cells incubated for 48 hrs by sulforhodamine B assay; settings: NCI-H522, 48 h
Method in brief: (§1)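 NCI-60 five-dose SRB assay in RPMI 1640 with 5% FBS, 37 °C, 5% CO2. Compound given at five tenfold dilutions, 0.01–100 µM, for 48 h. Adherent cells fixed with TCA, suspension cells with 16% final TCA. Bound SRB read at 515 nm and growth calculated against time-zero and untreated controls. GI50 taken from dose–response curves as the concentration giving a 50% decrease in net cell growth.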

HT-29 = assay: Growth inhibition of human HT-29 cells incubated for 48 hrs by sulforhodamine B assay; settings: HT-29, 48 h; method in brief: as §1
M14 [2] = assay: Growth inhibition of human M14 cells incubated for 48 hrs by sulforhodamine B assay; settings: M14, 48 h; method in brief: as §1
UO-31 = assay: Growth inhibition of human UO31 cells incubated for 48 hrs by sulforhodamine B assay; settings: UO-31, 48 h
Method in brief: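 NCI-60 five-dose SRB assay. Cells were exposed for 48 h to tenfold dilutions of 0.01, 0.1, 1, 10 and 100 µM, in RPMI 1640 with 5% FBS. Plates fixed with TCA at the time of drug addition served as the time-zero reference. GI50 is the concentration giving a 50% reduction in net growth. TGI is total growth inhibition. LC50 is a net 50% loss of the initial cells.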

SNB-75 [3] = assay: Induction of apoptosis in human SNB75 cells assessed as necrosis at 2 uM incubated for 24 hrs by annexin V FITC and propidium iodide based flow cytometry (reference value: 0.44 %)
NCI-H522 [4] = assay: Growth inhibition of human NCI-H522 cells assessed as cell viability at 100 uM incubated for 48 hrs by sulforhodamine B assay; settings: NCI-H522, 48 h, read-out: Activity
K562 [5] = assay: Growth inhibition of human K562 cells assessed as cell viability at 100 uM incubated for 48 hrs by sulforhodamine B assay; settings: K562, 48 h, read-out: Activity
RXF 393 = assay: Growth inhibition of human RXF393 cells assessed as cell viability at 1 uM incubated for 48 hrs by sulforhodamine B assay; settings: RXF 393, 48 h, read-out: Activity
ACHN [6] = assay: Growth inhibition of human ACHN cells assessed as cell viability at 1 uM incubated for 48 hrs by sulforhodamine B assay; settings: read-out: Activity
Method in brief: (§2)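 NCI-60 five-dose mode: five tenfold dilutions (0.01, 0.1, 1, 10, 100 µM) are applied for 48 h to cells in RPMI 1640 with 5% FBS at 37 °C. Endpoint is TCA fixation with sulforhodamine B read at 515 nm. % growth comes from the 0 h and control absorbances. GI50 is the concentration giving a 50% reduction in net cell growth.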

M14 [7] = assay: Growth inhibition of human M14 cells assessed as cell viability at 1 uM incubated for 48 hrs by sulforhodamine B assay; settings: M14, 48 h, read-out: Activity
SNB-75 [8] = assay: Growth inhibition of human SNB75 cells assessed as cell viability at 1 uM incubated for 48 hrs by sulforhodamine B assay; settings: SNB-75, 48 h, read-out: Activity
SNB-19 [9] = assay: Growth inhibition of human SNB19 cells assessed as cell viability at 1 uM incubated for 48 hrs by sulforhodamine B assay; settings: SNB-19, 48 h, read-out: Activity
SN12C [10] = assay: Growth inhibition of human SN12C cells assessed as cell viability at 0.1 uM incubated for 48 hrs by sulforhodamine B assay; settings: read-out: Activity
A498 = assay: Growth inhibition of human A498 cells assessed as cell viability at 0.1 uM incubated for 48 hrs by sulforhodamine B assay; settings: A498, 48 h, read-out: Activity; method in brief: as §2
SNB-75 [11] = assay: Growth inhibition of human SNB75 cells assessed as cell viability at 0.1 uM incubated for 48 hrs by sulforhodamine B assay; settings: SNB-75, 48 h, read-out: Activity
COLO 205 = assay: Growth inhibition of human COLO205 cells assessed as cell viability at 0.1 uM incubated for 48 hrs by sulforhodamine B assay; settings: COLO 205, 48 h, read-out: Activity
NCI-H522 [12] = assay: Growth inhibition of human NCI-H522 cells assessed as cell viability at 0.1 uM incubated for 48 hrs by sulforhodamine B assay; settings: NCI-H522, 48 h, read-out: Activity
SR = assay: Growth inhibition of human SR cells assessed as cell viability at 0.1 uM incubated for 48 hrs by sulforhodamine B assay; settings: read-out: Activity
HL-60(TB) = assay: Growth inhibition of human HL-60(TB) cells assessed as cell viability at 0.1 uM incubated for 48 hrs by sulforhodamine B assay; settings: HL-60, 48 h, read-out: Activity
Method in brief: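 NCI-60 five-dose assay, SRB end-point, same culture conditions. Compound is tested at tenfold dilutions of 0.01, 0.1, 1, 10 and 100 µM for 48 h at 37 °C, with DMSO/PBS vehicle controls. Percentage growth at each concentration is taken against untreated cells and a time-zero plate. GI50 is 50% net growth decrease, TGI is total growth inhibition, and LC50 is 50% loss of initial cells.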

SN12C [13] = assay: Growth inhibition of human SN12C cells assessed as cell viability at 0.001 uM incubated for 48 hrs by sulforhodamine B assay relative to control; settings: read-out: Activity
OVCAR-4 = assay: Growth inhibition of human OVCAR4 cells assessed as cell viability at 0.001 uM incubated for 48 hrs by sulforhodamine B assay relative to control; settings: OVCAR-4, 48 h, read-out: Activity
SNB-19 [14] = assay: Growth inhibition of human SNB19 cells assessed as cell viability at 0.001 uM incubated for 48 hrs by sulforhodamine B assay relative to control; settings: SNB-19, 48 h, read-out: Activity
HCT-15 = assay: Growth inhibition of human HCT15 cells assessed as cell viability at 0.001 uM incubated for 48 hrs by sulforhodamine B assay relative to control; settings: HCT-15, 48 h, read-out: Activity
K562 [15] = assay: Growth inhibition of human K562 cells assessed as cell viability at 0.001 uM incubated for 48 hrs by sulforhodamine B assay relative to control; settings: K562, 48 h, read-out: Activity
SK-OV-3 = assay: Growth inhibition of human SKOV3 cells assessed as cell viability at 100 uM incubated for 48 hrs by sulforhodamine B assay; settings: SK-OV-3, 48 h, read-out: Activity
ACHN [16] = assay: Growth inhibition of human ACHN cells assessed as cell viability at 100 uM incubated for 48 hrs by sulforhodamine B assay; settings: read-out: Activity; method in brief: as §2
[17] = read-out: LC50 (the source's name)
[18] = read-out: pLC50 (the source's name) (converted)

SMILES: CC1=C(C(=O)OCc2ccccc2)C(c2ccc3c(c2)OCO3)n2c(nc3ccccc32)N1 (racemic)
- GI50 (NCI-H522 [1]; read-out: GI50): 0.14 µM
- CC50 (NCI-H522 [1]; [17]): > 100 µM
- TGI (NCI-H522 [1]; read-out: TGI): 33.2 µM
- GI50 (NCI-H522 [1]; read-out: pGI50 (converted)): 0.135 µM
- CC50 (NCI-H522 [1]; [18]): > 100 µM
- TGI (NCI-H522 [1]; read-out: pTGI (converted)): 33.1 µM
- GI50 (HT-29; read-out: GI50): 0.34 µM
- LC50 (50% net cell kill) (HT-29; read-out: LC50): > 100 µM
- TGI (HT-29; read-out: TGI): > 100 µM
- GI50 (HT-29; read-out: pGI50 (converted)): 0.347 µM
- LC50 (50% net cell kill) (HT-29; read-out: pLC50 (converted)): > 100 µM
- TGI (HT-29; read-out: pTGI): > 100 µM
- GI50 (M14 [2]; read-out: GI50): 0.46 µM
- LC50 (50% net cell kill) (M14 [2]; read-out: LC50): > 100 µM
- TGI (M14 [2]; read-out: TGI): > 100 µM
- GI50 (M14 [2]; read-out: pGI50 (converted)): 0.468 µM
- LC50 (50% net cell kill) (M14 [2]; read-out: pLC50 (converted)): > 100 µM
- TGI (M14 [2]; read-out: pTGI): > 100 µM
- GI50 (UO-31; read-out: GI50): 0.59 µM
- CC50 (UO-31; [17]): > 100 µM
- GI50 (UO-31; read-out: pGI50 (converted)): 0.589 µM
- CC50 (UO-31; [18]): > 100 µM
- TGI (UO-31; read-out: pTGI (converted)): 63.1 µM
- Activity (SNB-75 [3]): 2.05%
- viability at 100 µM (NCI-H522 [4]): -8%
- viability at 100 µM (K562 [5]): 26%
- viability at 1 µM (RXF 393): 7%
- viability at 1 µM (ACHN [6]): 39%
- viability at 1 µM (M14 [7]): 30%
- viability at 1 µM (SNB-75 [8]): -8%
- viability at 1 µM (SNB-19 [9]): 35%
- viability at 0.1 µM (SN12C [10]): 95%
- viability at 0.1 µM (A498): 95%
- viability at 0.1 µM (SNB-75 [11]): 79%
- viability at 0.1 µM (COLO 205): 101%
- viability at 0.1 µM (NCI-H522 [12]): 57%
- viability at 0.1 µM (SR): 75%
- viability at 0.1 µM (HL-60(TB)): 97%
- viability at 0.001 µM (SN12C [13]): 89%
- viability at 0.001 µM (OVCAR-4): 82%
- viability at 0.001 µM (SNB-19 [14]): 94%
- viability at 0.001 µM (HCT-15): 92%
- viability at 0.001 µM (K562 [15]): 93%
- viability at 100 µM (SK-OV-3): 42%
- viability at 100 µM (ACHN [16]): 35%
